Data on 1 compound can be found in ChEMBL document CHEMBL4834419 (J Med Chem, 2021).

Values after ≈ are worked out from the molar mass of the structure shown.

In series [1] the target is T1, Retinoic acid receptor RXR-alpha (Homo sapiens, UniProt P19793).
T1 sequence (P19793 whole entry): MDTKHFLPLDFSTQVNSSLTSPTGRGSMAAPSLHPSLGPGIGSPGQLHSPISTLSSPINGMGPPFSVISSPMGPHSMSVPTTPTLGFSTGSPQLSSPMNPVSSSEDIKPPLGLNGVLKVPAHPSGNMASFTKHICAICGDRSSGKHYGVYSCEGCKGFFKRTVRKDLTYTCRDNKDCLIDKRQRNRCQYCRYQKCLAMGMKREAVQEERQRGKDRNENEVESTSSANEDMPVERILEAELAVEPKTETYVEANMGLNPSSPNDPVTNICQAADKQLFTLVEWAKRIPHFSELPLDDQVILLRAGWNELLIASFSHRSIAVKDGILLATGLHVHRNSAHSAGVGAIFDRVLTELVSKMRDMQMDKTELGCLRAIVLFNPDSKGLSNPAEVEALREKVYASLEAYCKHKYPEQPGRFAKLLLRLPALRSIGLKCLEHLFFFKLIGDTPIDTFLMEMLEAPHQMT
The series is described as follows: Agonist activity at human RXRalpha transfected in human HEK293T cells co-expressing pFR/pRL-Luc incubated for 14 to 16 hrs by hybrid reporter gene assay. The class given is cell-based.

The nature of series [2]: Aqueous solubility of compound in pH 8 phosphate buffer incubated for 1 hr by HPLC analysis. Type of series: physicochemical. The note with it: phosphate buffer, pH 8. A digest of the protocol: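 Solubility was measured with 3 mg compound in 2 mL 0.1 M phosphate buffer, pH 8, shaken 1 h at 37 °C. The mixture was pressed through a Uniprep filter and the dissolved compound in the filtrate quantified by HPLC against an external calibration; three independent experiments.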

Series [3] addresses T2, Oxysterols receptor LXR-alpha (Homo sapiens) (UniProt Q13133).
T2 sequence (whole entry): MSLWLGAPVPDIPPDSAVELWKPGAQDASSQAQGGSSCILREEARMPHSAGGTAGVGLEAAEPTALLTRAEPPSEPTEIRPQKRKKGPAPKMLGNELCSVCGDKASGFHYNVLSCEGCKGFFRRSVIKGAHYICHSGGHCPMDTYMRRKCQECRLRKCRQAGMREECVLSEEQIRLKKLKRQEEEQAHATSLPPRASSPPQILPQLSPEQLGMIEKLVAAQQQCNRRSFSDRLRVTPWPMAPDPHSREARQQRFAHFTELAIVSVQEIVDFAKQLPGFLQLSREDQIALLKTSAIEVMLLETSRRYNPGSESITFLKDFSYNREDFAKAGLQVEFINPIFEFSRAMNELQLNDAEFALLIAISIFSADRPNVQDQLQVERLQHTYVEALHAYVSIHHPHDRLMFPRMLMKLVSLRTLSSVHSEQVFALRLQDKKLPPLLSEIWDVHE
The series is described as follows: Agonist activity against human LXRalpha in human HEK293T cells co-expressing pFR/pRL-Luc assessed as receptor activation at 10 uM incubated for 14 to 16 hrs by hybrid reporter gene assay relative to bexarotene. The class given is cell-based. The settings on record: filed as agonist, time 14-16 hrs. A digest of the protocol: (§1)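 Gal4 hybrid reporter assay in HEK293T cells, seeded 24 h before transfection (Lipofectamine LTX, Opti-MEM) with pFR-Luc, pRL-SV40 and pFA-CMV plasmid carrying the hinge region and LBD of the human receptor. After 5 h, compound added in 0.1% DMSO, with 0.1% DMSO alone as untreated control. Dual-Glo luciferase read after 14−16 h; firefly/renilla normalized; duplicates, ≥2 independent experiments.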

Series [4] concerns the target T3, Bile acid receptor (Homo sapiens) (UniProt Q96RI1).
T3 sequence (whole entry): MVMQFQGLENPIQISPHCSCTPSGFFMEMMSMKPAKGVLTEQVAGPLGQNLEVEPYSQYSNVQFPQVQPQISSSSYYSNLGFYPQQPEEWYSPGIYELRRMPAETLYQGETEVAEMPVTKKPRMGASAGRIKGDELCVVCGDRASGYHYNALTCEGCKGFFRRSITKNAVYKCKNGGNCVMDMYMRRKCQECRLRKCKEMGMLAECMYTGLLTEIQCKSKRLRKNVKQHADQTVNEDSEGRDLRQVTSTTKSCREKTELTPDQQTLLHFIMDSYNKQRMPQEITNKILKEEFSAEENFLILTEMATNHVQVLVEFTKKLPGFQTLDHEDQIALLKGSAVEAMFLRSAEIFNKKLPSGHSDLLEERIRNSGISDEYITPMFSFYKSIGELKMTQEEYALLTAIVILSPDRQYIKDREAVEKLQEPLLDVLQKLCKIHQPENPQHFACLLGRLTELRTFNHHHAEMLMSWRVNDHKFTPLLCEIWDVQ
Put plainly: Agonist activity against human FXR in human HEK293T cells co-expressing pFR/pRL-Luc assessed as receptor activation at 10 uM incubated for 14 to 16 hrs by hybrid reporter gene assay relative to bexarotene. Type of series: cell-based. The settings on record: filed as agonist, time 14-16 hrs. A digest of the protocol:
as §1

In series [5] the target is T4, Nuclear receptor subfamily 1 group I member 3 (Homo sapiens, UniProt Q14994).
T4 sequence (Q14994 whole entry): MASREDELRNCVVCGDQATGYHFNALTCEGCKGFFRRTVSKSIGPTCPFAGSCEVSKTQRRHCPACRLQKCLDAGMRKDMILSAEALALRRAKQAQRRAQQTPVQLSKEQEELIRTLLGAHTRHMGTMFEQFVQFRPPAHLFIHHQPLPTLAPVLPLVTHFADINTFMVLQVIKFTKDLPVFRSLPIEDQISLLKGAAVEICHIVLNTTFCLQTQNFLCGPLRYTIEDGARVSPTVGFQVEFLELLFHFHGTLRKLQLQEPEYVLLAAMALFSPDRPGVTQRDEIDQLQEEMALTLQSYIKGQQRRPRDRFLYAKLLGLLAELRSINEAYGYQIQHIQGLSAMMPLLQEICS
The series is described as follows: Agonist activity against human CAR in human HEK293T cells co-expressing pFR/pRL-Luc assessed as receptor activation at 10 uM incubated for 14 to 16 hrs by hybrid reporter gene assay relative to bexarotene. The class given is cell-based. The note with it: time 14-16 hrs. An outline of the steps: as §1

Series [6] in a line: Half life in mouse at 10 mg/kg, po. Type of series: ADME, organism-based. The note with it: in vivo. A digest of the protocol:
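Mice, n = 3, received a single oral dose of 10 mg/kg in water with 1% hydroxypropyl methylcellulose/Tween 80 (99:1). Tail-vein blood was drawn at 30 and 60 min and tissue collected at 3 h. Compound was quantified by LC−MS and PK derived by noncompartmental analysis.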

Compound `O=C(O)CCCc1cc(-c2cc(Cl)cc(Cl)c2)n(-c2ccccc2)n1` gave a half-maximal effective concentration (EC50) in series [1] of 250 nM. For the same compound, in series [2], the solubility at 1 h stood at 21 µg/mL (≈ 56 µM). The Activity was determined as 1% in series [3], 1% in series [4] and 5% in series [5]. Besides, the half-life in series [6] was > 3 h.
